ChEMBL document CHEMBL1158458, “Virtual screening approach for the identification of new Rac1 inhibitors” (J Med Chem, 2009)
Calls of active or inactive are those of the source. No cut-off for these calls is given here.

Assays:
[1] = target: Cell division control protein 42 homolog (Homo sapiens) (UniProt P60953); experiment: Inhibition of Cdc42
[2] = target: Transforming protein RhoA (Homo sapiens) (UniProt P61586); experiment: Inhibition of PDGF-BB-stimulated RhoA activity in human aortic smooth muscle cells assessed as reduction in ratio of RhoAGTP/RhoA levels at 25 uM after 4 hrs by pull-down assay
Chain of Transforming protein RhoA (Homo sapiens) (P61586 whole entry): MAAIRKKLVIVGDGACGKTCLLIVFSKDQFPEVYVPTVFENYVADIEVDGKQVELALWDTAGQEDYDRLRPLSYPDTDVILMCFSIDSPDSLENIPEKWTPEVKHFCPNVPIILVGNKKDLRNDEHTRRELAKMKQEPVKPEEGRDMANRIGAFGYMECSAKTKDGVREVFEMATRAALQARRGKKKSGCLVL
How it was run: (§1)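 Cultured human aortic SMCs exposed to compound at 25 μM for 4 h, then stimulated with PDGF-BB (final 10 ng/mL) for 2 min. Active GTPase (Cdc42-GTP for line 2, RhoA-GTP for line 3) isolated by pull-down and expressed as the GTP-bound/total protein ratio. The Rac1 pull-down was run under the same conditions.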

[3] = target: Cell division control protein 42 homolog (Homo sapiens) (UniProt P60953); experiment: Inhibition of PDGF-BB-stimulated Cdc42 activity in human aortic smooth muscle cells assessed as reduction in ratio of Cdc42GTP/Cdc42 levels at 25 uM after 4 hrs by pull-down assay; how it was run: as §1
[4] = target: Ras-related C3 botulinum toxin substrate 1 (Mus musculus) (UniProt P63001); experiment: Inhibition of PDGF-BB-stimulated Rac1-mediated cellular events in mouse 3T3 cells assessed as induction of membrane ruffling formation at 25 uM after 48 hrs by fluorescent microscopy; format: cell-based; conditions: NIH3T3
How it was run: (§2)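 Serum-starved 3T3 cells were treated with compound at 25 μM and stimulated with PDGF-BB. Lamellipodia and membrane ruffle formation at the cell edges were then scored, together with cytoskeletal rearrangement.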

[5] = target: Ras-related C3 botulinum toxin substrate 1 (Mus musculus) (UniProt P63001); experiment: Inhibition of PDGF-BB-stimulated Rac1-mediated cellular events in mouse 3T3 cells assessed as induction of membrane lamillipodia at 25 uM after 48 hrs by fluorescent microscopy; format: cell-based; conditions: NIH3T3; how it was run: as §2
[6] = target: Ras-related C3 botulinum toxin substrate 1 (Homo sapiens, UniProt P63000); experiment: Inhibition of PDGF-BB-stimulated Rac1 activity in human aortic smooth muscle cells assessed as reduction of Rac1GTP level after 4 hrs by G-LISA

Chain of Cell division control protein 42 homolog (Homo sapiens) (P60953 whole entry, looked up): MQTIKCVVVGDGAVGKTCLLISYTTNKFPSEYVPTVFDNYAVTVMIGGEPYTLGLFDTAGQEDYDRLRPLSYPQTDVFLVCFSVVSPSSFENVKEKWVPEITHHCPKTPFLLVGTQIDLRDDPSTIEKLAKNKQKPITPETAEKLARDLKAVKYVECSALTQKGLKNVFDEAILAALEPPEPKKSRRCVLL

In the case of `O=C(CNc1ccc(F)c([N+](=O)[O-])c1)Nc1ccc(N2CCOCC2)cc1`, the Activity [1] is reported as “Active”, the Activity [2] is reported as “inactive” and the Percent reduction in Cdc42-GTP/total Cdc42 ratio [3] is reported as < 25%.

For `CC(OC(=O)c1ccc2ccccc2c1O)C(=O)Nc1ccc(N2CCOCC2)cc1` (stereo not given), the Activity [1] was “Active”, the Activity [2] was “inactive” and the Percent reduction in Cdc42-GTP/total Cdc42 ratio [3] was < 25%.

`COc1ccc(NC(=O)c2n[nH]c3ccccc23)cc1S(=O)(=O)N1CCCCC1` was tested, and the Activity [4] was “Active”, the Activity [1] was “Active” and the Activity [5] was “Active”. For the same compound, the Activity [2] was “inactive” and the Percent reduction in Cdc42-GTP/total Cdc42 ratio [3] was < 25%.

With `COc1cc2c(C#N)c(N3CCN(c4ccccc4OC)CC3)nc(N)c2c(N)n1` the Activity [1] was “Active”, the IC50 [6] was 46.1 µM and the Activity [2] was “inactive”. For the same compound, the Percent reduction in Cdc42-GTP/total Cdc42 ratio [3] was < 25%.
